From ChEMBL document CHEMBL1124065, “Development of a new physicochemical model for brain penetration and its application to the design of centrally acting H2 receptor histamine antagonists” (J Med Chem, 1988)

Columns and labels:
[1] = Change in logarithm of partition coefficient of the compound; assay type: physicochemical; conditions: octanol/water
Procedure, shortened: (§1)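 Shake-flask partitioning at 37 °C in 1-octanol/water and cyclohexane/water, with buffer salts setting aqueous pH. Aqueous-phase compound concentration was read spectrophotometrically before and after partitioning. Neutral-form log P was calculated from eq 1 using the measured log P at a stated pH and the pKa. Values are means of ≥2 determinations. Δlog P = log P(octanol) − log P(cyclohexane).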

[2] = Log (Cbrain/Cblood) in rats; conditions: rat
[3] = Log of (Cbrain/Cblood) in rats; conditions: rat
[4] = Partition coefficient (Log Pn, neutral form, cyclohexane/water); assay type: ADME; procedure, shortened: as §1
[5] = (§2) Logarithm of partition coefficient of the neutral form of compound given for octanol/water solvent system; assay type: physicochemical
Procedure, shortened: as §1, with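 “pKa.” for “pKa. Values are means of ≥2 determinations. Δlog P = log P(octanol) − log P(cyclohexane).”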

[6] = target: Histamine H2 receptor (Cavia porcellus) (UniProt P47747); experiment: In vitro Histamine H2 receptor antagonist activity in the histamine-stimulated guinea pig right atrium; assay type: functional, tissue-based; conditions: Cardiac atrium
[7] = Delta logPoct-cyc; assay type: ADME; conditions: octanol/water
Procedure, shortened: as §1, with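 “pKa.” for “pKa. Values are means of ≥2 determinations. Δlog P = log P(octanol) − log P(cyclohexane).”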

[8] = as §2; assay type: physicochemical; procedure, shortened: as §1; remark: listed apart in the source
[9] = Logarithm of partition coefficient of the neutral form of compound given for […]/water solvent system; assay type: physicochemical; conditions: octanol/water

Sequence of Histamine H2 receptor (Cavia porcellus) (P47747 whole entry): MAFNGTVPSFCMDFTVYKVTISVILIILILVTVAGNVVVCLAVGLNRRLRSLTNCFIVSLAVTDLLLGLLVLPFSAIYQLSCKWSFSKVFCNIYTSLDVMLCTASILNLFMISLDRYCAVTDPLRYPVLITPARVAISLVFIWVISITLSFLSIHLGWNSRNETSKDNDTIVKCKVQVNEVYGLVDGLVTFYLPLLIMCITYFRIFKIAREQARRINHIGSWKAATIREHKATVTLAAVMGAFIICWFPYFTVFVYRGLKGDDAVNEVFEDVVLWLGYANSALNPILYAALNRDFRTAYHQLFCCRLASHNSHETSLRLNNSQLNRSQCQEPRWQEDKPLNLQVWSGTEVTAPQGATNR

| SMILES | delta Log P [1] | Log Pn [4] | logP [5] | -Log KB [6] | Kp ([3]; in vivo) | further results |
| --- | --- | --- | --- | --- | --- | --- |
| CN(C)c1cccc(-c2csc(NC(=N)N)n2)c1 |  |  |  | < 3.8 |  |  |
| COc1cccnc1CCCCNc1ncc(Cc2ccc(C)nc2)c(=O)[nH]1 [ICOTIDINE] |  |  |  |  |  | delta logP [7]: 5.18; logP [8]: 2.58 |
| Clc1cccc(Cl)c1N=C1NCCN1 [CLONIDINE] |  |  |  |  |  | delta logP [7]: 2.44 |
| c1cc(CN2CCCCC2)cc(OCCCNc2nc3ccccc3s2)c1 [ZOLANTIDINE] | 1.69 | 3.72 |  | 7.46 | 1.38 |  |
| COc1ccc(CN(CCN(C)C)c2ccccn2)cc1 [PYRILAMINE] |  |  | 3.3 |  |  | delta logP [7]: 0.71 |
| Cc1csc(N=C(N)N)n1 | 4.03 | -2.79 |  | 6.27 | 0.873 | Kp ([2]; in vivo): 0.912 |
| Cc1ccc(Cc2c[nH]c(NCCSCc3ccc(CN(C)C)o3)nc2=O)cn1 [LUPITIDINE] | 3.81 | -1.48 | 2.33 | 7.91 |  | Kp ([2]; brain and blood): 0.0871; Kp ([3]; brain and blood): 0.0884; Log Pn [9]: 2.64 |
| N=C(N)Nc1nc(-c2cccc(N)c2)cs1 | 4.6 | -3.19 | 1.41 | 7.33 |  | Kp ([2]; brain and blood): 0.0708; Kp ([3]; brain and blood): 0.0705 |
| O=[N+]([O-])c1cc[nH]c1NCCSCc1nccc2ccccc12 | 3.46 | -0.67 | 2.79 | 6.84 |  |  |
| CC(=O)Nc1cccc(-c2csc(N=C(N)N)n2)c1 |  |  |  | 7.36 | 0.018 | Kp ([2]; in vivo): 0.0269 |
| N=C(N)Nc1nc(-c2ccccc2)cs1 |  |  |  | 5.93 |  |  |
| CN(C)Cc1ccnc(-c2cccc(Nc3[nH]ccc3[N+](=O)[O-])c2)c1 |  |  |  | 6.6 | 0.454 | Kp ([2]; in vivo): 0.525 |
| c1cc(CN2CCCCC2)cc(OCCCNc2nc3ccccc3o2)c1 |  |  |  | 7.19 | 1.42 |  |
| NC(N)=Nc1nc(-c2ccccc2)cs1 | 3.92 | -1.28 | 2.64 |  |  | Kp ([2]; brain and blood): 0.661; Kp ([3]; brain and blood): 0.66 |
| CNC(=NCCSCc1csc(N=C(N)N)n1)NC#N [TIOTIDINE] |  |  | 0.6 |  |  |  |
| CN(C)Cc1ccc(CSCCNc2ncc(Cc3ccc4ccccc4c3)c(O)n2)o1 |  |  | 4.57 |  |  | delta logP [7]: 4.1 |
| O=C(NCCCOc1cccc(CN2CCCCC2)c1)c1ccccc1 | 1.79 | 2.18 | 3.97 | 7.79 | 0.58 | Kp ([2]; in vivo): 0.575 |
| C/N=C(\NC#N)Nc1cccc(-c2csc(N=C(N)N)n2)c1 | 4.26 | -2.66 |  | 7.84 |  | Kp ([2]; brain and blood): 0.0288; Kp ([3]; brain and blood): 0.0293 |
| O=[N+]([O-])c1cc[nH]c1NCCSCc1ccccn1 |  |  |  | 6.7 | 0.18 |  |

Continued, in another order:

| delta Log P [1] | Log Pn [4] | logP [5] | -Log KB [6] | Kp ([3]; in vivo) | SMILES | further results |
| --- | --- | --- | --- | --- | --- | --- |
| 3.09 | -1.34 | 1.75 | 7.24 |  | O=[N+]([O-])c1cc[nH]c1NCCSCc1ncccc1Br | Kp ([2]; brain and blood): 0.214; Kp ([3]; brain and blood): 0.214 |
|  |  |  | 6.97 |  | O=[N+]([O-])c1c(Cc2ccccc2)c[nH]c1NCCSCc1ccccn1 | Kp ([2]; brain and blood): 0.759; Kp ([3]; brain and blood): 0.724 |
| 1.93 | 0.22 | 2.15 | 7.79 | 0.346 | CC(=O)NCCCOc1cccc(CN2CCCCC2)c1 | Kp ([2]; in vivo): 0.347 |
|  |  |  | 5.7 |  | c1ccc(NCCCOc2cccc(CN3CCCCC3)c2)cc1 |  |
| 2.54 | 1.11 | 3.65 | 7.35 | 0.184 | CN(C)Cc1ccc(CSCCNc2[nH]cc(Cc3ccccc3)c2[N+](=O)[O-])o1 | Kp ([2]; in vivo): 0.186 |
|  |  |  | 6.21 |  | c1cc(CN2CCCCC2)cc(OCCCNc2ccc3ccccc3n2)c1 |  |
|  |  |  | < 4.9 |  | CC(NCCCOc1cccc(CN2CCCCC2)c1)=C(C#N)C#N |  |
| 3.12 | -1.48 | 1.64 | 6.63 |  | CN(C)Cc1ccc(CSCCNc2[nH]ccc2[N+](=O)[O-])o1 | Kp ([2]; brain and blood): 0.0759; Kp ([3]; brain and blood): 0.0652 |
|  | 1.31 | 2.78 |  |  | OCCCOc1cccc(CN2CCCCC2)c1 |  |
|  |  |  | < 4.3 |  | FC(F)(F)CNCCCOc1cccc(CN2CCCCC2)c1 |  |
| 1.06 | 3.23 | 4.29 | 6.09 | 4.85 | c1ccc(NCCCOc2cccc(CN3CCCCC3)c2)nc1 | Kp ([2]; in vivo): 4.9 |
|  |  |  | 5.59 |  | CN(C)c1cc(-c2n[nH]c(N)n2)ccn1 | Kp ([2]; brain and blood): 0.0676 |
|  |  |  | < 4.8 |  | O=S(=O)(NCCCOc1cccc(CN2CCCCC2)c1)c1ccccc1 |  |
|  | < -3 | 0.27 | 7.05 | 0.0586 | CN/C(=C\[N+](=O)[O-])NCCSCc1ccc(CN(C)C)o1 [RANITIDINE] | Kp ([2]; in vivo): 0.0589 |
| 2.88 | 0.22 | 3.1 | 6.02 |  | CN(C)Cc1ccc(-c2cccc(Nc3[nH]ccc3[N+](=O)[O-])c2)o1 | Kp ([2]; brain and blood): 0.537; Kp ([3]; brain and blood): 0.545 |
|  |  |  | 4.67 |  | CS(=O)(=O)NCCCOc1cccc(CN2CCCCC2)c1 |  |
|  |  |  | < 4.3 |  | CN(C)Cc1ccc(-c2ccc(Nc3[nH]ccc3[N+](=O)[O-])cc2)o1 |  |
|  |  |  | 7.41 | 1.98 | c1cc(CN2CCCCC2)cc(OCCCNc2nccs2)c1 | Kp ([2]; in vivo): 2.75 |
|  |  | 1.04 | 7.31 |  | Cc1[nH]cnc1CSCCNc1[nH]ccc1[N+](=O)[O-] |  |
|  |  |  | < 3.8 |  | CN(C)Cc1ccc(-c2cccc(CNc3[nH]ccc3[N+](=O)[O-])c2)o1 |  |
|  |  | 1.98 | 6.5 | 0.00753 | CC/N=C(\NC#N)NCCSCc1ncccc1Br | Kp ([2]; in vivo): 0.00708 |
|  |  |  | 5.19 |  | NCCCOc1cccc(CN2CCCCC2)c1 |  |
